Experimental data as given in ChEMBL document CHEMBL4819122, “Novel 4-(piperazin-1-yl)quinolin-2(1H)-one bearing thiazoles with antiproliferative activity through VEGFR-2-TK inhibition” (Bioorg Med Chem, 2021).

Assays:
NCI-H23 = assay: Cytotoxicity against human NCI-H23 assessed as growth inhibition at 10 uM by NCI protocol relative to control; type: functional; conditions: read-out: GI
Procedure, shortened: (§1)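 Run by NCI as a single-dose screen at 10 μM across the sixty-cell-line panel, which covers nine human tumour tissue types. The read-out is percent growth inhibition of treated cells relative to untreated cells.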

NCI-H460 = assay: Cytotoxicity against human NCI-H460 assessed as growth inhibition at 10 uM by NCI protocol relative to control; type: functional; conditions: read-out: GI; procedure, shortened: as §1
OVCAR-3 = assay: Cytotoxicity against human OVCAR-3 assessed as growth inhibition at 10 uM by NCI protocol relative to control; type: functional; conditions: read-out: GI; procedure, shortened: as §1
786-0 = assay: Cytotoxicity against human 786-0 assessed as growth inhibition at 10 uM by NCI protocol relative to control; type: functional; conditions: read-out: GI; procedure, shortened: as §1
U-251 = assay: Cytotoxicity against human U251 assessed as growth inhibition at 10 uM by NCI protocol relative to control; type: functional; conditions: read-out: GI
Procedure, shortened: (§2)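 Run by the NCI under its standard protocol: one dose of 10 μM against a sixty-line panel from nine human tumour tissues. Result given as percent growth inhibition of treated cells relative to untreated cells.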

SW-620 = assay: Cytotoxicity against human SW-620 assessed as growth inhibition at 10 uM by NCI protocol relative to control; type: functional; conditions: read-out: GI; procedure, shortened: as §2
HL-60 = assay: Cytotoxicity against human HL60 assessed as growth inhibition at 10 uM by NCI protocol relative to control; type: functional; conditions: read-out: GI; procedure, shortened: as §1
SNB-19 = assay: Cytotoxicity against human SNB-19 assessed as growth inhibition at 10 uM by NCI protocol relative to control; type: functional; conditions: read-out: GI; procedure, shortened: as §2
DU-145 = assay: Cytotoxicity against human DU-145 assessed as growth inhibition at 10 uM by NCI protocol relative to control; type: functional; conditions: read-out: GI; procedure, shortened: as §1
UACC-257 = assay: Cytotoxicity against human UACC-257 assessed as growth inhibition at 10 uM by NCI protocol relative to control; type: functional; conditions: read-out: GI; procedure, shortened: as §2
MCF7 = assay: Cytotoxicity against human MCF7 assessed as growth inhibition at 10 uM by NCI protocol relative to control; type: functional; conditions: read-out: GI; procedure, shortened: as §1
MDA-MB-231 = assay: Cytotoxicity against human MDA-MB-231 assessed as growth inhibition at 10 uM by NCI protocol relative to control; type: functional; conditions: read-out: GI; procedure, shortened: as §1
HCC 2998 = assay: Cytotoxicity against human HCC-2998 assessed as growth inhibition at 10 uM by NCI protocol relative to control; type: functional; conditions: read-out: GI; procedure, shortened: as §1
T47D [1] = assay: Cytotoxicity against human T47D cells assessed as reduction in cell viability after 3 hrs by MTT assay
RPMI-8226 = assay: Cytotoxicity against human RPMI-8226 assessed as growth inhibition at 10 uM by NCI protocol relative to control; type: functional; conditions: read-out: GI; procedure, shortened: as §1
CCRF-CEM = assay: Cytotoxicity against human CCRF-CEM assessed as growth inhibition at 10 uM by NCI protocol relative to control; type: functional; conditions: read-out: GI; procedure, shortened: as §1
SK-MEL-5 = assay: Cytotoxicity against human SK-MEL-5 assessed as growth inhibition at 10 uM by NCI protocol relative to control; type: functional; conditions: read-out: GI; procedure, shortened: as §1
A498 = assay: Cytotoxicity against human A498 assessed as growth inhibition at 10 uM by NCI protocol relative to control; type: functional; conditions: read-out: GI; procedure, shortened: as §1
MDA-MB-468 = assay: Cytotoxicity against human MDA-MB-468 assessed as growth inhibition at 10 uM by NCI protocol relative to control; type: functional; conditions: read-out: GI; procedure, shortened: as §1
K562 = assay: Cytotoxicity against human K-562 assessed as growth inhibition at 10 uM by NCI protocol relative to control; type: functional; conditions: read-out: GI; procedure, shortened: as §1
Malme-3M = assay: Cytotoxicity against human MALME-3M assessed as growth inhibition at 10 uM by NCI protocol relative to control; type: functional; conditions: read-out: GI; procedure, shortened: as §1
UACC-62 = assay: Cytotoxicity against human UACC-62 assessed as growth inhibition at 10 uM by NCI protocol relative to control; type: functional; conditions: read-out: GI; procedure, shortened: as §2
SR = assay: Cytotoxicity against human SR assessed as growth inhibition at 10 uM by NCI protocol relative to control; type: functional; conditions: read-out: GI; procedure, shortened: as §2
PC-3 = assay: Cytotoxicity against human PC3 assessed as growth inhibition at 10 uM by NCI protocol relative to control; type: functional; conditions: read-out: GI; procedure, shortened: as §1
ACHN = assay: Cytotoxicity against human ACHN assessed as growth inhibition at 10 uM by NCI protocol relative to control; type: functional; conditions: read-out: GI; procedure, shortened: as §1
OVCAR-4 = assay: Cytotoxicity against human OVCAR-4 assessed as growth inhibition at 10 uM by NCI protocol relative to control; type: functional; conditions: read-out: GI; procedure, shortened: as §1
HOP-92 = assay: Cytotoxicity against human HOP-92 assessed as growth inhibition at 10 uM by NCI protocol relative to control; type: functional; conditions: read-out: GI; procedure, shortened: as §1
HT-29 = assay: Cytotoxicity against human HT29 assessed as growth inhibition at 10 uM by NCI protocol relative to control; type: functional; conditions: read-out: GI; procedure, shortened: as §1
NCI-H322M = assay: Cytotoxicity against human NCI-H322M assessed as growth inhibition at 10 uM by NCI protocol relative to control; type: functional; conditions: read-out: GI; procedure, shortened: as §1
MOLT-4 = assay: Cytotoxicity against human MOLT-4 assessed as growth inhibition at 10 uM by NCI protocol relative to control; type: functional; conditions: read-out: GI; procedure, shortened: as §1
IGROV-1 = assay: Cytotoxicity against human IGROVI assessed as growth inhibition at 10 uM by NCI protocol relative to control; type: functional; conditions: read-out: GI; procedure, shortened: as §1
M14 = assay: Cytotoxicity against human M14 assessed as growth inhibition at 10 uM by NCI protocol relative to control; type: functional; conditions: read-out: GI; procedure, shortened: as §1
HCT-15 = assay: Cytotoxicity against human HCT-15 assessed as growth inhibition at 10 uM by NCI protocol relative to control; type: functional; conditions: read-out: GI; procedure, shortened: as §1
SF-295 = assay: Cytotoxicity against human SF-295 assessed as growth inhibition at 10 uM by NCI protocol relative to control; type: functional; conditions: read-out: GI; procedure, shortened: as §1
NCI/ADR-RES = assay: Cytotoxicity against human NCl/ADR-RES assessed as growth inhibition at 10 uM by NCI protocol relative to control; type: functional; conditions: read-out: GI; procedure, shortened: as §1
T47D [2] = assay: Cytotoxicity against human T-47D assessed as growth inhibition at 10 uM by NCI protocol relative to control; type: functional; conditions: read-out: GI; procedure, shortened: as §2
NCI-H226 = assay: Cytotoxicity against human NCI-H226 assessed as growth inhibition at 10 uM by NCI protocol relative to control; type: functional; conditions: read-out: GI; procedure, shortened: as §1
RXF 393 = assay: Cytotoxicity against human RXF 393 assessed as growth inhibition at 10 uM by NCI protocol relative to control; type: functional; conditions: read-out: GI; procedure, shortened: as §1
LOX IMVI = assay: Cytotoxicity against human LOX IMVI assessed as growth inhibition at 10 uM by NCI protocol relative to control; type: functional; conditions: read-out: GI; procedure, shortened: as §1
Hs-578T = assay: Cytotoxicity against human HS 578T assessed as growth inhibition at 10 uM by NCI protocol relative to control; type: functional; conditions: read-out: GI; procedure, shortened: as §1
SK-MEL-28 = assay: Cytotoxicity against human SK-MEL-28 assessed as growth inhibition at 10 uM by NCI protocol relative to control; type: functional; conditions: read-out: GI; procedure, shortened: as §1
OVCAR-8 = assay: Cytotoxicity against human OVCAR-8 assessed as growth inhibition at 10 uM by NCI protocol relative to control; type: functional; conditions: read-out: GI; procedure, shortened: as §1

O=C(CN1CCN(c2cc(=O)[nH]c3ccc(F)cc23)CC1)Nc1nc(-c2ccc(Cl)cc2)cs1 showed an inhibition of growth at 10 µM (NCI-H23) of 28.8%, an inhibition of growth at 10 µM (NCI-H460) of 18.1% and an inhibition of growth at 10 µM (OVCAR-3) of 16.9%. It also gave an inhibition of growth at 10 µM (786-0) of 32.8%, an inhibition of growth at 10 µM (U-251) of 37.3% and an inhibition of growth at 10 µM (SW-620) of 41.2%. For the same compound, the inhibition of growth at 10 µM (HL-60) was 38.3%, the inhibition of growth at 10 µM (SNB-19) was 30.8% and the inhibition of growth at 10 µM (DU-145) was 41.1%. It also gave an inhibition of growth at 10 µM (UACC-257) of 31.3%, an inhibition of growth at 10 µM (MCF7) of 39.7% and an inhibition of growth at 10 µM (MDA-MB-231) of 16.6%. For the same compound, the inhibition of growth at 10 µM (HCC 2998) was 30.9%, the IC50 (T47D [1]) was 2.73 µM and the inhibition of growth at 10 µM (RPMI-8226) was 38.3%. For the same compound, the inhibition of growth at 10 µM (CCRF-CEM) was 33.3%, the inhibition of growth at 10 µM (SK-MEL-5) was 34.6% and the inhibition of growth at 10 µM (A498) was 60.5%. The inhibition of growth at 10 µM (MDA-MB-468) was 51.4%, the inhibition of growth at 10 µM (K562) was 44.8% and the inhibition of growth at 10 µM (Malme-3M) was 43.3%. It also gave an inhibition of growth at 10 µM (UACC-62) of 32%, an inhibition of growth at 10 µM (SR) of 29.1% and an inhibition of growth at 10 µM (PC-3) of 45.1%. For the same compound, the inhibition of growth at 10 µM (ACHN) was 38.5%, the inhibition of growth at 10 µM (OVCAR-4) was 39.1% and the inhibition of growth at 10 µM (HOP-92) was 29.7%. For the same compound, the inhibition of growth at 10 µM (HT-29) was 25.6%, the inhibition of growth at 10 µM (NCI-H322M) was 21.3% and the inhibition of growth at 10 µM (MOLT-4) was 52.8%. It also gave an inhibition of growth at 10 µM (IGROV-1) of 50.8%, an inhibition of growth at 10 µM (M14) of 30.6% and an inhibition of growth at 10 µM (HCT-15) of 34.9%. For the same compound, the inhibition of growth at 10 µM (SF-295) was 20.4%, the inhibition of growth at 10 µM (NCI/ADR-RES) was 41.9% and the inhibition of growth at 10 µM (T47D [2]) was 73.2%. The inhibition of growth at 10 µM (NCI-H226) was 12.6%, the inhibition of growth at 10 µM (RXF 393) was 37.6% and the inhibition of growth at 10 µM (LOX IMVI) was 21.8%. For the same compound, the inhibition of growth at 10 µM (Hs-578T) was 33.5%, the inhibition of growth at 10 µM (SK-MEL-28) was 17.3% and the inhibition of growth at 10 µM (OVCAR-8) was 24%.
